From PubChem
SIRT5 inh – inhibitors of human sirtuin-5 desuccinylase | Q9NXA8 | Purified SirT5, succinyl-peptide AMC, trypsin-coupled fluorescence | inhibition, % at 15 µM | 1.1% of 330,000 active | AID 652115; in the data active = inhibition above about 15%
Target sequence (Q9NXA8 whole entry, looked up): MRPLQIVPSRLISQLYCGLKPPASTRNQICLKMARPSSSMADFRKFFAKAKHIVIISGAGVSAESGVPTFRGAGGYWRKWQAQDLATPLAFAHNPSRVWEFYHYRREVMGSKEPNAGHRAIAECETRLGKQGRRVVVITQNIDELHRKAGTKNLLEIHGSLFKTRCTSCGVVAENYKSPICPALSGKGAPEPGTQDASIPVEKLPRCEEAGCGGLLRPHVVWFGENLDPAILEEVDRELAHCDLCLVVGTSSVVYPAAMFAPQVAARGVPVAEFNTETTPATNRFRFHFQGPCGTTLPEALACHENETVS
miR-122 sensor – inhibitors of miR-122 in Huh7 cells | activation (reporter increase), % at 12.5 µM | 0.3% of 340,000 active | Huh7 miR-122 Renilla luciferase sensor, 48 h; neutral wells = 0, positive control = 100;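 active = mean replicate activation score at least 90 and every replicate individually at or above 90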;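 note: higher luciferase means less miR-122 activity so hits act as miR-122 inhibitors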
S100A4 MyoIIA – inhibitors of human S100A4 binding to myosin IIA peptide | 0.14% of 360,000 active | AID 652163 | S100A4/TAMRA-MyoIIA peptide fluorescence polarization | P26447 | inhibition, % at 10.7 µM;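 active = mean inhibition of at least 70% across replicates, with every replicate also reaching that level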
Target sequence (P26447 whole entry, looked up): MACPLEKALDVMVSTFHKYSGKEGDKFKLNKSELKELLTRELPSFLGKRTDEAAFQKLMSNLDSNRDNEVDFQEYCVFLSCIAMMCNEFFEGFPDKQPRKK
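Material: S100A4 monomer protein | Medium: HEPES pH 7.2 with CaCl2, KCl, NaCl, DTT, Triton | Reagent: Labelled myosin peptide probe, 5 nM | Doses: One dose per compound | Times: 5 min incubation before reading | Benchmarks: Neutral control DMSO, positive control TFP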
FGF22 binding – shifts melting point of recombinant human FGF22; recombinant FGF22 thermal shift, SYPRO orange fluorescence; percent of sucrose octasulfate shift, DMSO zero; AID 651658; Q9HCT0; activity (Tm shift, normalised), % at 9.99 µM; 1.5% of 340,000 active;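 active = mean Tm shift, scaled 0 neutral to 100 positive control, at about 1.3% or above, every replicate too, limit read from the data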
Target sequence (Q9HCT0 whole entry, looked up): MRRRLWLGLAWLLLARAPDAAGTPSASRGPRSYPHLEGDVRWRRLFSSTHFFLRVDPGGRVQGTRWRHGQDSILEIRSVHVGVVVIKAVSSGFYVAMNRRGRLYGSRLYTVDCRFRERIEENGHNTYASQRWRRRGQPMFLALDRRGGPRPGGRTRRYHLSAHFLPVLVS
E-selectin induc – induces E-selectin expression in human endothelial cells; P16581; HUVEC E-selectin immunofluorescence imaging; normalized: neutral wells 0, TNF-alpha wells 100; activation, % at 7.58 µM; 0.37% of 260,000 active; AID 686992;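 active = mean E-selectin-positive cell signal at least 10% of the positive control, reached in at least 60% of replicates, without over 20% cell loss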
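Read-out basis: % PE-positive cells; Test system: HUVEC primary endothelial cells; Technique: immunofluorescence imaging; Dosing: single-point compound dose.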
Starred values were filed as active, the others as inactive; nt = no result shown; ! = not confirmed by another sample; [ ] = another dose, or the depositor's remark. Shown are actives, neighbours in structure and some others; about 2.5% of the full set was active somewhere.

SMILES	SIRT5 inh	miR-122 sensor	S100A4 MyoIIA	FGF22 binding	E-selectin induc
COc1ccc2c3c([nH]c2c1)[C@@H](CO)N(C)CC31CN(S(=O)(=O)c2cccc(F)c2)C1	nt	nt	nt	nt	-0.2
CCC(C)NS(=O)(=O)c1ccc(NC(=O)C2CCCO2)cc1 (centres undefined)	-2.4	nt	6.8	43.2*	nt
S=C(Nc1ccccc1Cl)NC1CCCCCC1	-5.5	149.2*	-2.9	42.2	nt
O=C(O)C1Cc2ccccc2CN1S(=O)(=O)c1ccc(Cl)cc1 (centres undefined)	-3.3	nt	-7.0	0.9	1.2
C[C@@H]1CN([C@H](C)CO)C(=O)c2cccc(NS(C)(=O)=O)c2O[C@@H]1CN(C)Cc1ccccc1	5.7	1.9[16.7 µM]	-54.0	0.3	0.4
COc1ccc2c3c(n(C)c2c1)[C@@H](CO)N(Cc1ccc2c(c1)OCO2)CC31CN(C(=O)c2ccc3c(c2)OCO3)C1	6.0	nt	-41.9	-0.1	0.0
C#CCN1CCc2onc(-c3ccccc3OC)c2C1=O	-2.5	37.5	-5.1	43.2*	0.3
COc1ccc2c3c(n(C)c2c1)[C@@H](CO)N(S(C)(=O)=O)CC31CCN(C(=O)c2ccccn2)CC1	nt	nt	nt	nt	-0.1
O=C(Nc1ccccc1)N1CCCCN2[C@H](CO)[C@H](c3ccc(C#Cc4ccccn4)cc3)[C@H]2C1	1.1	-27.7[16.7 µM]	90.7*	-0.6	-0.4
C[C@H]1CN([C@@H](C)CO)C(=O)c2cccc(NS(=O)(=O)c3ccc(F)cc3)c2O[C@H]1CN(C)S(=O)(=O)c1cccs1	13.7	4.4[16.7 µM]	-7.1	-1.0	235.0*
C[C@H](CO)N1C[C@H](C)[C@H](CN(C)Cc2ccc(C(=O)Nc3ccccc3N)cc2)Oc2ccc(NC(=O)Nc3cccc4ccccc34)cc2CC1=O	6.3	96.2*[16.7 µM]	3.4	0.0	21.8
C[C@@H]1CN([C@@H](C)CO)C(=O)c2cccc(NC(=O)c3ccncc3)c2O[C@H]1CN(C)CC1CCCCC1	-2.8	18.1[16.7 µM]	0.4	-0.3	0.1
COc1ccc(CCC(=O)O)c(C(CC(=O)O)C(=O)O)c1OS(=O)(=O)c1ccc(C)cc1 (centres undefined)	nt	nt	-2.3	1.6*	0.1
Cc1ccc(S(=O)(=O)N(C)C[C@H]2Oc3c(NS(=O)(=O)c4cccs4)cccc3C(=O)N([C@H](C)CO)C[C@@H]2C)cc1	0.3	14.9[16.7 µM]	10.6	-0.5	1.7
O=C(c1ccco1)N(CCO)Cc1cc2cc3c(cc2[nH]c1=O)OCO3	-2.2	-6.0	10.6	43.2*	-0.1
COc1ccccc1OCC(=O)Nc1ccc(S(=O)(=O)N2CCCC2)cc1	nt	-3.0	0.5	-0.1	0.5
CC(=O)N1[C@H](CO)[C@H](c2ccc(-c3ccccc3)cc2)[C@@H]1CNC(=O)C1CC1	nt	14.3[16.7 µM]	nt	nt	0.2
C[C@H]1CN([C@@H](C)CO)C(=O)Cc2cc(NS(=O)(=O)c3cccs3)ccc2O[C@@H]1CN(C)Cc1ccc(-c2ccccc2)cc1	15.3*	-8.5[16.7 µM]	-5.9	-0.1	0.2
CC1CCN(C(=S)c2ccc(O)cc2)CC1	nt	248.3*	nt	nt	nt
C[C@H](CO)N1C[C@H](C)[C@@H](CN(C)Cc2ccc(C(=O)Nc3ccccc3N)cc2)Oc2ccc(NC(=O)Cc3ccccc3)cc2CC1=O	7.2	nt	-7.2	0.0	-3.4
Cc1ccccc1NC(=S)NC1CCCC1	-1.5	-1.7	-1.0	0.0	nt
C[C@@H]1CN([C@@H](C)CO)C(=O)c2cc(NS(=O)(=O)c3cn(C)cn3)ccc2O[C@@H]1CN(C)C(=O)Nc1ccc(C(F)(F)F)cc1	3.9	3.3[16.7 µM]	-9.6	-0.3	-3.2
O=C(NCc1cc(F)cc(F)c1)[C@@H]1[C@@H](CO)[C@@H]2Cn3c(cccc3=O)[C@H]1N2C(=O)c1ccccn1	4.6	nt	4.7	nt	-0.2
COc1cc2c(cc1OC)C(c1cccc(Br)c1)NC(=O)C2 (centres undefined)	-1.4	-1.2	1.5	0.0	nt
COc1ccc2cc(CN(CC3CCCO3)C(=S)Nc3ccccc3)c(=O)[nH]c2c1 (centres undefined)	2.6	nt	-6.7	0.1	nt
SMILES	SIRT5 inh	miR-122 sensor	S100A4 MyoIIA	FGF22 binding	E-selectin induc
C[C@H](CO)N1C[C@H](C)[C@@H](CN(C)Cc2ccc(-c3ccccc3)cc2)Oc2ccc(NS(=O)(=O)c3cccs3)cc2CC1=O	18.2*	-6.4[16.7 µM]	-25.4	-0.1	0.0
COc1cccc(C2(O)CC(C(F)(F)F)=NN2C(=O)c2ccccn2)c1 (centres undefined)	11.6	0.4	3.2	43.3*	nt
Cc1cc(C)c(S(=O)(=O)NCc2ccncc2)c(C)c1	nt	117.6*	nt	nt	nt
C[C@@H]1CCCCO[C@@H](CN(C)C(=O)C2CCCCC2)[C@@H](C)CN([C@H](C)CO)C(=O)c2cc(NC(=O)Nc3cccc4ccccc34)ccc2O1	0.9	-2.5[16.7 µM]	108.5*	-0.8	-0.1
Cc1ncsc1CCOC(=O)c1ccc(N2CCOCC2)c([N+](=O)[O-])c1	-5.5	-14.6	-4.3	43.7*	nt
Cc1nc(NC(=O)c2ccccc2)sc1Cc1ccc2c(c1)OCO2	-2.9	-4.3	-1.6	-0.1	nt
COc1ccccc1NC(=S)N(CCCN(C)C)Cc1cc2cc3c(cc2[nH]c1=O)OCO3	-2.8	nt	4.0	43.5*	nt
Cc1cc(C)nc(NS(=O)(=O)c2ccc(NC(=O)c3ccc4c(c3)OCCO4)cc2)n1	-3.7	nt	0.1	43.3*	nt
CCOc1ccccc1C(=O)Nc1ccc2nc3n(c(=O)c2c1)CCCCC3	23.1*	4.3	-1.4	-0.2	1.0
CN(C)C(=O)C[C@H]1CC[C@@H]2[C@H](COC[C@H](O)CN2Cc2ccc(C(F)(F)F)cc2)O1	nt	5.1[16.7 µM]	nt	0.0	0.1
Cc1cccc(C)c1NC(=O)CNc1ccccc1	nt	0.0	nt	nt	nt
COc1cccc(Oc2ccc(N/C=C/C(=O)C(C)(C)C)cc2)c1	0.3	3.5	-1.8	43.6*	nt
C[C@H](CO)N1C[C@H](C)[C@@H](CN(C)S(=O)(=O)c2ccc(F)cc2)Oc2ccc(NC(=O)CCN3CCOCC3)cc2C1=O	15.1*!	0.1[16.7 µM]	10.6	0.2	0.1
Cc1cnc(N)nc1-c1ccccc1	nt	-8.0	-8.0	43.2*	1.3
Cc1noc(C)c1NC(=O)N(C)C[C@@H]1Oc2ccc(NS(=O)(=O)c3cn(C)cn3)cc2CC(=O)N([C@@H](C)CO)C[C@@H]1C	3.8	5.8[16.7 µM]	-3.3	-0.3	nt
O=S(=O)(c1ccc(F)cc1)N1CC[C@@H]2[C@@H](CO)Nc3ccc(-c4ccc(F)cc4)cc3[C@@H]21	nt	29.7[16.7 µM]	nt	0.0	-0.4
O=C1CN(S(=O)(=O)Cc2ccccc2)C[C@@H]2[C@H](c3ccc(C#CC4CC4)cc3)[C@@H](CO)N12	-0.4	nt	4.0	nt	-0.1
Cc1cccc(C)c1NC(=O)CN(Cc1ccccc1)Cc1ccccc1	34.4*	-9.2	-2.6	0.3	-0.1
CC(C)(C)OC(=O)N1CCC[C@H]1c1nnc(SCc2cccc(Cl)c2)o1	23.2*	nt	2.0	0.0	nt
OCCNCCSc1ccc(Cl)cc1	0.0	nt	-3.0	42.9*	nt
CC(On1nnc2ccccc21)C(=O)N1CCN(Cc2ccccc2)CC1 (centres undefined)	-3.9	-5.3	-1.6	43.5*	nt
CCNC(=O)COC(=O)c1cc(=O)[nH]c2ccccc12	nt	0.3	nt	nt	nt
